Experimental data of several laboratories.
Compare with care: the assays were run in different laboratories.
Target: Mitogen-activated protein kinase kinase kinase 5 (MAP3K5, Homo sapiens, UniProt Q99683)
One construct used (Q99683 1-1374): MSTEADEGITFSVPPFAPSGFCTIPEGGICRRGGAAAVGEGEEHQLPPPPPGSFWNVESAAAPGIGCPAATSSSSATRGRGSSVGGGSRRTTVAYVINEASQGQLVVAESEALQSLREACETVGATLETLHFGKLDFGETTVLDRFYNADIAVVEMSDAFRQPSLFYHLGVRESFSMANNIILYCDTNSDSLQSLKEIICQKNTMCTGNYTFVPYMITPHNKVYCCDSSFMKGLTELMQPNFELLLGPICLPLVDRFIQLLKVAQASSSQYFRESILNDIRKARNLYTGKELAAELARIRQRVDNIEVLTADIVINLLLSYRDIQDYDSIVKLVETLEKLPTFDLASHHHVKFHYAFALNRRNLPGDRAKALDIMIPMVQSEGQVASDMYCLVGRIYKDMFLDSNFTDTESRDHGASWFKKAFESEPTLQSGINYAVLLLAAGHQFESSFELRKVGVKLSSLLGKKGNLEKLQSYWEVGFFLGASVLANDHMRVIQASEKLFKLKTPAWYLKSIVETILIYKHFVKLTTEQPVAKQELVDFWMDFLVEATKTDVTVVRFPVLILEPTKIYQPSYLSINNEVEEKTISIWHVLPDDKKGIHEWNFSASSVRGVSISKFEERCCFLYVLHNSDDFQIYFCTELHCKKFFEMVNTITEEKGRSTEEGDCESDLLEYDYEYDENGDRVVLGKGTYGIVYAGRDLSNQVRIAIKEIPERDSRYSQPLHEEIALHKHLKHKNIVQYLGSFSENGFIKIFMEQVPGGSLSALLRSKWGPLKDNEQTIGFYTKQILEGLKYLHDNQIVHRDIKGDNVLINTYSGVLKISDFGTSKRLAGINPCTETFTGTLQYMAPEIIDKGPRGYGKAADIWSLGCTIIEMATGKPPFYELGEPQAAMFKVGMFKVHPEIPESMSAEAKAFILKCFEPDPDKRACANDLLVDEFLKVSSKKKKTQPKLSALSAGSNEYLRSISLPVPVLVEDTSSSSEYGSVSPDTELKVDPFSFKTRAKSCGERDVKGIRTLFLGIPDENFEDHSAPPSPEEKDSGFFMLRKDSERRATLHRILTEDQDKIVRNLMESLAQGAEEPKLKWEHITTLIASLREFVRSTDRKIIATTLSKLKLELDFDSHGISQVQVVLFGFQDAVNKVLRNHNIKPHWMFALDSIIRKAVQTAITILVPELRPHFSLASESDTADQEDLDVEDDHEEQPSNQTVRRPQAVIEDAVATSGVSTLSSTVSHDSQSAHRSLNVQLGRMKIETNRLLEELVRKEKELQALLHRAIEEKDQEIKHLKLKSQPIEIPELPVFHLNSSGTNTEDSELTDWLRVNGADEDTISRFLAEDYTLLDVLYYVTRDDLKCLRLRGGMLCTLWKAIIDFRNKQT

COc1cc(Nc2ncc(F)c(Nc3ccc4c(n3)NC(=O)C(C)(C)O4)n2)cc(OC)c1OC  inhibition (binding, competition with immobilised ligand; 10 µM): 0%
O=c1[nH]c2ccccc2n1C1CCN(Cc2ccc(-c3[nH]c4cc5ncnc5cc4nc3-c3ccccc3)cc2)CC1  remaining signal (cell-free assay; 0.5 µM): 93.8%
Nc1ncc(-c2nc(N3CCOCC3)nc(N3CCOCC3)n2)c(C(F)F)n1  remaining binding (binding, competition with immobilised ligand; 10 µM): 92%
COc1ncccc1-c1cnn2ccc(N3CCN(C(=O)OC(C)C)CC3)nc12  remaining binding (binding, competition with immobilised ligand; 1 µM): 73%
Cc1nn(C)cc1-c1nc2c(N3CCN(Cc4ccc(Cl)cc4)CC3)c(Cl)cnc2[nH]1  remaining binding (binding, competition with immobilised ligand; 1 µM): 100%
Cn1cc(-c2cc(F)cc(N3CCn4c(cc5c4CCCC5)C3=O)c2CO)cc(Nc2ccc(N3CCN(C4COC4)CC3)cn2)c1=O  inhibition (enzyme activity, inhibitor; 0.1 µM): 2%
N#CC1(c2ccccn2)CCN(Cc2cc(C(=O)O)c(=O)n3ccccc23)CC1  remaining binding (cell-free assay, competition with immobilised ligand; 1 µM): 75%
Cn1cc(-c2cccc(N3CCc4c(sc5c4CC(C)(C)C5)C3=O)c2CO)cc(Nc2ccncn2)c1=O  inhibition (enzyme activity, inhibitor; 1 µM): 14%
CC(C)(C)c1cc(C=C(C#N)C#N)cc(Br)c1O  remaining activity (enzyme activity, inhibitor; 0.5 µM): 100%
Cn1cncc1[C@@](O)(COc1ccc(C#N)cc1-c1ccc(OC(F)(F)F)cc1)c1ccc(C#N)cc1  remaining binding (cell-free assay, competition with immobilised ligand; 1 µM): 91%
